# Source: PubChem
# A selection: hits, their analogues and other compounds. The true share with any hit is near 4%.
# DAGLB inh: DAGLB lipase inhibitors, primary screen, biochemical, fluorescence, HTS. HEK293T DAGLB membrane lysate, EnzChek fluorogenic substrate. inhibition, % at 5.17 µM. actives 0.059% (n = 340,000). AID 504411, 2011; in the data active = inhibition above about 34%;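 note: 0% = enzyme with vehicle and 100% = wells lacking enzyme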
# TAAR1 antagonist: human TAAR1 antagonists, primary screen, Fluo-8 calcium fluorescence, CHO RD-HGA16 cells; Trace amine-associated receptor 1 (Homo sapiens), Q96RJ0; antagonist; inhibition, % at 3 µM; actives 1.5% (n = 360,000); AID 624466, 2012;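 active = inhibition above a per-plate cutoff, the mean inhibition of test compounds on that plate plus 3 SD, cut at about 49% in these data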;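 note: 0% = DMSO plus EC80 beta-PEA response and 100% = DMSO alone without agonist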
# Target sequence (Q96RJ0 whole entry, looked up): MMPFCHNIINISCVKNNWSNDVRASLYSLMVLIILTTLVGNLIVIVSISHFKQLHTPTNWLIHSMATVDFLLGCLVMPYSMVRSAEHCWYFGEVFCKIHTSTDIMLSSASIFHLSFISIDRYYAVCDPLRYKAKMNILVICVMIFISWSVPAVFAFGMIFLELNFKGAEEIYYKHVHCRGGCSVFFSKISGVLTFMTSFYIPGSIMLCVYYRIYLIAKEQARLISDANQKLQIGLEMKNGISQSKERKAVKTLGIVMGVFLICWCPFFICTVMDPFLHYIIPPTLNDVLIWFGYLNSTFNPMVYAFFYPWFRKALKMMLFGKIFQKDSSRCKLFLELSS
#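 Test system: CHO RD-HGA16 cells bearing hTAAR1 | Reagent: β-PEA, EC80 | Compound dosing: 3 µM, single point | Schedule: Dye loading 75 min at 37 °C, then 30 min room temperature | Signal: Calcium fluorescence with Fluo-8 | Evaluation: Percent inhibition of PEA-evoked calcium signal, max/basal emission ratio | Control set: DMSO-only wells and EC80 β-PEA-stimulated wells | Repeats: Singlicate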
# TAAR1 agonist: human TAAR1 agonists, primary screen, Fluo-8 calcium fluorescence, CHO RD-HGA16 cells; vehicle wells 0%, saturating PEA agonist 100%; activation, % at 3 µM; actives 0.99% (n = 360,000);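 active = activation above the mean activation of all test compounds in the run plus 3 SD, cut at about 38% in these data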
#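 test system = CHO RD-HGA16 cells carrying human TAAR1 plus Gα16 | schedule = 17-24 h seeding, 75 min 37 °C dye, 30 min RT | compound dosing = 3 µM single concentration | control set = DMSO and PEA EC100 | replicates = n 1 | signal = Fluo-8 fluorescence, 5 s baseline then 140 s kinetic read | measure = percent activation vs PEA EC100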
# GPR7 antagonist: GPR7 receptor antagonists, primary screen, cell-based, fluorescence, single concentration; inhibition, % at 4.4 µM; GPR7-expressing cells, fluorescence antagonist assay; Neuropeptides B/W receptor type 1 (Homo sapiens), P48145; actives 1.1% (n = 290,000); in the data active = inhibition above about 16%, passing the limit was not always enough;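 note: cells stimulated with the agonist NPW; 0% = agonist with vehicle and 100% = vehicle without agonist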
# Target sequence (P48145 whole entry, looked up): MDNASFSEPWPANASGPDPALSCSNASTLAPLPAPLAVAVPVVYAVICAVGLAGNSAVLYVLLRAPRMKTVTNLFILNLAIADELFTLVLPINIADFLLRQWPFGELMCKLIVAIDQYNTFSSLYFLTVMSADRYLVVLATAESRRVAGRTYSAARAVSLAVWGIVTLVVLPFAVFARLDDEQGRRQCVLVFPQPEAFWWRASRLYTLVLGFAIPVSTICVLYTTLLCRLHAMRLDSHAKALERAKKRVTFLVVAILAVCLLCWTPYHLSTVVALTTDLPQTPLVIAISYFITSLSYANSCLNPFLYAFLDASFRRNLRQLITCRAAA
# MPTP inh: mitochondrial permeability transition pore inhibitors, primary screen, biochemical, isolated mouse mitochondria, absorbance; Ca2+ swelling absorbance, 30 min; inhibition, % at 10 µM; actives 1.4% (n = 360,000);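 active = inhibition of 50% or more, scaled per plate between neutral and stimulator controls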;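 note: 0% = DMSO wells given calcium and 100% = 1 mM EGTA wells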
# MPTP counter: fluorescence retest of MPTP screen hits in isolated mitochondria, single concentration | shares compounds with MPTP inh | membrane potential, Rhodamine 123 fluorescence | inhibition, % at 10 µM | actives 78% (n = 5,000) | AID 624504, 2012; in the data active = inhibition above about 22%;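 note: 0% = DMSO vehicle and 100% = positive control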
# MPTP swell DR: mitochondrial permeability transition pore inhibitors, dose response, biochemical, absorbance, uHTS hits. shares compounds with MPTP inh. isolated mitochondria swelling. IC50, µM. actives 58% (n = 780). AID 651561, 2012; in the data active = IC50 below about 20 µM
# MPTP counter DR: fluorescent counter-screen in isolated mitochondria, dose response, counter-screen for MPTP inhibitor project, biochemical, fluorescence, uHTS hits; shares compounds with MPTP inh; isolated mitochondria counterscreen, fluorescence read-out; IC50, µM; actives 49% (n = 780); AID 651564, 2012; in the data active = IC50 below about 80 µM
# The depositor's hits bear a star; i = inactive; . = no result given.
SMILES,DAGLB inh,TAAR1 antagonist,TAAR1 agonist,GPR7 antagonist,MPTP inh,MPTP counter,others
CC(C)C[C@@H](CNCC(=O)[C@H](C)NC(=O)c1[nH]cnc1C(=O)N[C@@H](C)CN)NC(=O)c1nc[nH]c1C(=O)N[C@@H](CC(=O)O)C(=O)O,-2,-11,0,.,0,.,
CN1N=C(C(=O)N2CCc3c([nH]c4ccccc34)C2c2ccccc2Cl)CCC1=O (centres undefined),1,12,3,4,-1,.,
CN(C)C(=O)c1cnc(Cc2c[nH]c3ccccc23)c(I)c1,.,-2,3,.,0,.,
O=C(Nc1cccc(Cl)c1)C1=Cc2cc(Cl)ccc2OC1,-10,22,4,-5,95*,110*,
COCCn1cc(C(=S)N2CCCCC2)c2ccccc21,1,-33,0,-7,0,.,
Cc1ccc(NS(=O)(=O)c2ccc(C3CCCCC3)cc2)cc1,-22,59*,14,-11,73*,78*,
O=[N+]([O-])c1ccccc1CNc1ccc(F)c(Cl)c1,0,16,5,0,76*,80*,
Cc1ccc(NC(=O)c2cc3ccccc3cc2O)cc1,-1,0,7,0,70*,73*,
CCCNC(=O)C1(C)CCCN(CC(=O)c2ccccc2OC)C1 (centres undefined),.,-10,2,.,0,.,
Cc1ccc(Nc2nc(-c3ccc(S(=O)(=O)N4CCCC4)cc3)cs2)cc1C,-5,.,.,-4,4,.,
Cc1c(C)c2ccc(OCC(=O)NCCc3c[nH]c4ccccc34)cc2oc1=O,.,11,2,.,0,.,
O=C(NC(NC(=S)Nc1ccccc1O)C(Cl)(Cl)Cl)c1ccco1 (centres undefined),4,6,1,7,4,.,
O=C(Nc1nnc(S(=O)(=O)N2CCCCC2)s1)c1ccc(Cl)cc1,3,15,2,1,27,.,
COc1ccc(N2CCN(c3ncnc4c3cnn4-c3ccc(C)cc3C)CC2)cc1,2,18,1,-2,10,.,
COc1cc(Cl)cc2c1Sc1ccccc1/C2=C/CCN(C)C,0,.,.,-1,82*,-4,
CC(C)CN(C(=O)COC(=O)CCSc1ccc(Cl)cc1)c1c(N)n(Cc2ccccc2)c(=O)[nH]c1=O,4,-6,0,.,1,.,
COc1ccc(C(OCC(O)CNC(C)c2ccccc2)c2ccc(OC)cc2)cc1 (centres undefined),-6,2,14,12,97*,-7,MPTP swell DR=7.5*;MPTP counter DR=>80
S=C(NCCC(c1ccccc1)c1ccccc1)Nc1cccc(Cl)c1,-7,36,4,-4,98*,87*,
COC(=O)[C@]12CCCCC=C1N(CCc1ccc(OC)c(OC)c1)C(=O)[C@H](CC(=O)NCc1cccs1)C2,.,30,7,.,0,.,
Cc1cc(C)cc(CC(=O)N2CCC2(C)C(=O)NS(=O)(=O)c2ccc(C(C)(C)C)cc2)c1 (centres undefined),.,-23,13,.,0,.,
Cc1cc(/C(N)=N/OC(=O)Nc2cccc(C(F)(F)F)c2)no1,.,-13,7,4,72*,88*,
Cc1cc(NC(=O)Nc2cccc(C(F)(F)F)c2)no1,-1,19,14,-18,76*,71*,
O=C(/C=C/c1ccc(F)cc1)c1ccc(N2CCOCC2)cc1,-2,-12,-1,-8,2,.,
COc1ccc(CNC(=O)[C@@H](Cc2ccccc2)NC(=O)[C@H]2O[C@@H](n3ccc(=O)[nH]c3=O)[C@H](O)[C@@H]2O)cc1,.,-1,2,.,.,.,
CC(=O)N1CCN(c2ccc(NC(=O)c3ccc(Cl)cc3)cc2)CC1,-1,15,3,-3,-1,.,
SMILES,DAGLB inh,TAAR1 antagonist,TAAR1 agonist,GPR7 antagonist,MPTP inh,MPTP counter,others
CC(C)(C)OC(=O)N1CCCC(C(=O)Nc2cccc(C(=O)NC3CC3)c2)C1 (centres undefined),-1,-5,3,.,1,.,
CN(C)C(=O)N1CCc2ccc([N+](=O)[O-])cc21,0,-20,1,.,0,.,
N#Cc1ccc(S(=O)(=O)N2CCCCC2c2cc(C(=O)NCc3ccccc3)no2)cc1 (centres undefined),.,-3,1,.,0,.,
CCOc1ccc(NC(=O)Nc2cc(OCC(F)(F)F)cc(OCC(F)(F)F)c2)cc1,-5,12,9,-8,80*,71*,
COc1ccc(-c2ccc3c(n2)CCCN3S(=O)(=O)c2ccc(F)cc2)cc1,.,5,2,.,.,.,
CCOC(=O)CNCCC(=O)c1ccc(Br)cc1,0,-31,7,3,55*,-4,MPTP swell DR=i;MPTP counter DR=>80
Cc1cc(/C=C2/C(=N)N3C(=NC2=O)SN=C3S(C)(=O)=O)c(C)n1-c1ccccc1F,14,32,-1,4,33,.,
Fc1ccc2[nH]c3c(N4CCN(c5ccccc5)CC4)ncnc3c2c1,1,57*,22,5,98*,112*,
O=C(Nc1cccc([N+](=O)[O-])c1)Nc1cccc([N+](=O)[O-])c1,0,-8,12,-10,91*,78*,
Cc1ccc(SSc2cc(C)ccc2N)c(N)c1,-17,2,19,.,-1,.,
COc1cccc(NC(=S)N2CCc3cc(OC)c(OC)cc3C2)c1,1,-27,2,-3,2,.,
Cc1cccc(C)c1NS(=O)(=O)c1ccc(NC(=O)c2ccc(Cl)c([N+](=O)[O-])c2)cc1,5,9,2,-2,74*,81*,
O=C(CSc1nc(-c2ccc(Cl)cc2)cs1)Nc1cccc([N+](=O)[O-])c1,-3,19,3,21,84*,80*,
Cc1cc(C)cc(Nc2nc(-c3ccc(S(=O)(=O)N4CCCC4)cc3)cs2)c1,-4,13,-1,-13,9,.,
Cc1ccc(-c2nnc(SCC(=O)N(C)C)nc2-c2ccc(C)cc2)cc1,1,-19,0,-4,73*,-1,MPTP swell DR=17*;MPTP counter DR=>80
CCOc1cc(C(=O)OCC(=O)Nc2ccc(SC(F)F)cc2)cc(OCC)c1OCC,-14,33,5,4,50*,61*,
COCCCNCCOCCOc1ccc(C)cc1Br,2,-29,3,-1,-1,.,
